In general, inhibition refers to the relative decrease from the control value, in per cent.

Test [1] concerns Saccharomyces cerevisiae. Put plainly: Inhibition of heat-induced amorphous aggregation of yeast ADH at 2.5 uM measured over 2 hrs by light scattering assay. In outline: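 ADH (5 μM) aggregation induced with 20 mM DTT and 2 mM EDTA (final) at 42 °C; light scattering followed as absorbance at 340 nm over 2 h, with or without C-PC (2.5 μM); triplicate, mean ± SEM.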
For test [2], the system named is Alpha-synuclein (Homo sapiens), P37840 [A53T]. Put plainly: Inhibition of fibril formation of human alpha-synuclein A53T mutant expressed in Escherichia coli BL21(DE3) assessed as reduction in mature fibrils formation at 2 uM after 100 hrs by uranyl acetate staining based transmission electron microscopic method. The method, boiled down:
(§1)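 End-point samples from ThT aggregation assays (αS or Aβ 10 μM, C-PC 2 μM; αS 100 h, Aβ40 25 h, Aβ42 2 h) adsorbed on carbon-coated grids, negatively stained with 2% (w/v) uranyl acetate, imaged by TEM.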

The test system is the same in test [3]. Kind of test: Binding affinity to human 15N-labeled alpha-synuclein A53T mutant expressed in Escherichia coli BL21(DE3) assessed as chemical perturbation at H50 at 7.5 uM by 2D 1H-15N HSQC NMR analysis. The method, boiled down:
(§2)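 Uniformly 15N-labelled monomeric αS (grown in M9 medium with [15N]NH4Cl, IPTG-induced) titrated with C-PC; 1H–15N HSQC spectra in 10 mM Na2HPO4, 100 mM NaCl, pH 7.4; amide chemical shift changes and signal-to-noise monitored using prior resonance assignments.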

The test system is the same in test [4]. Put plainly: Binding affinity to human alpha-synuclein A53T mutant expressed in Escherichia coli BL21(DE3) assessed as compound-protein stable complex formation at 2 uM after 20 hrs by native mass spectrometry analysis. The method, boiled down: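 αS (10 μM) incubated with C-PC (2 μM) at 40 °C for 20 h, then analysed by native nanoelectrospray MS for αS–C-PC complex peaks versus monomer/dimer and C-PC oligomer species.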

Test [5] has the same test system. Put plainly: Inhibition of fibril formation of human alpha-synuclein A53T mutant expressed in Escherichia coli BL21(DE3) at protein to compound molar ratio of 200:1 after 100 hrs by ThT fluorescence assay relative to control. The following applies: concentration not given here. In outline:
(§3)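 αS (10 μM) incubated 100 h at 37 °C in 500 mM ammonium acetate pH 7.4 with C-PC at αS:C-PC 2:1 to 200:1; ThT read at 440/490 nm; inhibition = end-point (100 h) ThT fluorescence with C-PC as percentage of αS alone; n = 3, mean ± SEM.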

In test [6] the target is Amyloid-beta precursor protein (Homo sapiens) (UniProt P05067). Kind of test: Inhibition of amyloid beta (1 to 40) (unknown origin) fibril formation at 2 uM after 25 hrs by uranyl acetate staining based transmission electron microscopic method. The method, boiled down: as §1
Test [7] concerns Alpha-synuclein (Homo sapiens), P37840 [A53T]. Put plainly: Inhibition of fibril formation of human alpha-synuclein A53T mutant expressed in Escherichia coli BL21(DE3) after 100 hrs by ThT fluorescence assay. In outline: as §3
Test [8] addresses Amyloid-beta precursor protein (Homo sapiens) (UniProt P05067). Kind of test: Inhibition of amyloid beta (1 to 42) (unknown origin) fibril formation at 2 uM after 2 hrs by uranyl acetate staining based transmission electron microscopic method. In outline:
as §1

The target is the same in test [9]. Put plainly: Inhibition of amyloid beta (1 to 40) (unknown origin) fibril formation at protein to compound ratio of 5:1 after 100 hrs by ThT fluorescence assay. The method, boiled down:
(§4)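 Aβ40 or Aβ42 (10 μM; NaOH-pretreated stock for monomerization) incubated with C-PC at 5:1 Aβ:C-PC in 500 mM ammonium acetate pH 7.4, 37 °C, sealed plates, up to 100 h; ThT fluorescence 440/490 nm; triplicate, mean ± SEM.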

For test [10], the system named is Alpha-synuclein (Homo sapiens), P37840 [A53T]. Put plainly: Binding affinity to human alpha-synuclein A53T mutant expressed in Escherichia coli BL21(DE3) assessed as compound-protein stable complex formation at 2 uM after 20 hrs by size-exclusion chromatographic method. Background: SEC sorts molecules by how far they enter the pores of the column.
For test [11] the test system is unchanged. Put plainly: Induction of conformational changes in human alpha-synuclein A53T mutant expressed in Escherichia coli BL21(DE3) assessed as ion population arrival time distribution at 2 uM after 20 hrs by ion mobility-mass spectrometry analysis (reference value: 5.23 milliseconds).
Test [12] addresses T1, Catalase (Bos taurus) (UniProt P00432).
T1 sequence (whole entry): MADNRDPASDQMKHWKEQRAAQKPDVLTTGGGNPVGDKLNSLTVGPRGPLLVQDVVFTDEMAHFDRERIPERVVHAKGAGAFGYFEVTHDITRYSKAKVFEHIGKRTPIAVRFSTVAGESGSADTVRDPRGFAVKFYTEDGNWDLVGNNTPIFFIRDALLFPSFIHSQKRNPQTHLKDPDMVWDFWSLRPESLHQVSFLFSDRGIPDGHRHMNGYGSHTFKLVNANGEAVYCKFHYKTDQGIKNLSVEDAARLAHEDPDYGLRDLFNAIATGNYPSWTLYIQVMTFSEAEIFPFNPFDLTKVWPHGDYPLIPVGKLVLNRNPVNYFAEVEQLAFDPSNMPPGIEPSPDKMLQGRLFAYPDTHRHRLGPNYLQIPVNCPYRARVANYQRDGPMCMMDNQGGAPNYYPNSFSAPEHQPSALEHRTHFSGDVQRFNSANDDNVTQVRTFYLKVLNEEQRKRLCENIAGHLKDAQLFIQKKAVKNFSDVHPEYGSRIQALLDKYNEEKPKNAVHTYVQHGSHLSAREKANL
Kind of test: Inhibition of heat-induced amorphous aggregation of bovine liver catalase at 2.5 uM measured over 2 hrs by light scattering assay. The method, boiled down:
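Catalase (5 μM) aggregated by heating at 55 °C; absorbance (light scattering) at 340 nm tracked for 2 h with or without C-PC (2.5 μM); triplicate, mean ± SEM.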

Test [13] concerns Alpha-synuclein (Homo sapiens), P37840 [A53T]. Kind of test: Binding affinity to human 15N-labeled alpha-synuclein A53T mutant expressed in Escherichia coli BL21(DE3) assessed as reduction in signal to noise ratio at 7.5 uM by 2D 1H-15N HSQC NMR analysis. In outline: as §2
Test [14] is described as follows: Self fibrillation of the compound in pH 7.4 ammonium acetate buffer after 100 hrs by ThT fluorescence assay. The method, boiled down:
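C-PC alone incubated in 500 mM ammonium acetate pH 7.4 at 37 °C with ThT; fluorescence at 440/490 nm tracked over time.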

Test [15] deals with Alpha-synuclein (Homo sapiens), P37840 [A53T]. Put plainly: Inhibition of preformed fibrils of human alpha-synuclein A53T mutant expressed in Escherichia coli BL21(DE3) at 5 uM treated after 60 hrs during fibril elongation phase by ThT fluorescence assay. In outline: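 ThT-monitored αS (10 μM) aggregation at 37 °C in 500 mM ammonium acetate pH 7.4; C-PC (5 μM) added at 60 h during elongation, and fluorescence (440/490 nm) followed afterwards; n = 3.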

For test [16], the target named is Amyloid-beta precursor protein (Homo sapiens) (UniProt P05067). Put plainly: Inhibition of amyloid beta (1 to 42) (unknown origin) fibril formation at protein to compound ratio of 5:1 after 100 hrs by ThT fluorescence assay. In outline: as §4

Active and inactive are the calls of the source. The rule behind the calls is not given here.

Chain of Amyloid-beta precursor protein (Homo sapiens) (P05067 whole entry): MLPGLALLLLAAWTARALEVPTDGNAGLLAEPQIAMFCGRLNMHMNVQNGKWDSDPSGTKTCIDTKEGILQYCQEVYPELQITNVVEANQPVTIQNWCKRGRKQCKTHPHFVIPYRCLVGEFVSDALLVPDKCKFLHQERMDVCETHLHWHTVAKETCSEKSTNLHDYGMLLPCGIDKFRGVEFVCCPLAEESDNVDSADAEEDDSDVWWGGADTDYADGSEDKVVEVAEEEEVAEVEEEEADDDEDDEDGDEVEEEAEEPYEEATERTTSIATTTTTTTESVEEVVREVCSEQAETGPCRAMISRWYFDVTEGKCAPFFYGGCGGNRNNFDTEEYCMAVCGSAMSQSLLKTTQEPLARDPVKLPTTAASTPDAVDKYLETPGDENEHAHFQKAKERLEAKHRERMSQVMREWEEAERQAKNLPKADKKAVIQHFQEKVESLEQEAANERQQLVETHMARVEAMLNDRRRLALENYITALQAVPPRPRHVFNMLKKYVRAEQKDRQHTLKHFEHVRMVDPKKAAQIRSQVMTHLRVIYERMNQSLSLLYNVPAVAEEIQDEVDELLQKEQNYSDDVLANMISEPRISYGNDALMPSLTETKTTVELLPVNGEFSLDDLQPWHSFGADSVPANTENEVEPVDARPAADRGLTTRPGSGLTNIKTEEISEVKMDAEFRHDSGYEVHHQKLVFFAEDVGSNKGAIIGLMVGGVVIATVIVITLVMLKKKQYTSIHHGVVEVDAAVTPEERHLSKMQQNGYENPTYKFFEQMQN

Regarding `C/C=C1/C(=C\c2[nH]c(/C=C3N=C(/C=C4/NC(=O)C(CC)=C4C)C(C)=C/3CCC(=O)O)c(CCC(=O)O)c2C)NC(=O)C1C` (stereo unspecified), the inhibition result in test [1] and in test [12] was “inactive” each time. Besides, the inhibition entry in test [2], in test [6], in [8], in [9], in [15] and in [16] was “Active” throughout. The outcome in test [3] and in [13] was Active. The result in [4], in test [10] and in [14] was inactive. Moreover, the figures for the inhibition in test [5] and in test [7] were 50% and “Dose-dependent effect”, respectively. Also, in test [11], the TIME worked out at 1.4e-06 h.

The record behind these values is ChEMBL document CHEMBL4371098, “C-Phycocyanin from Spirulina Inhibits α-Synuclein and Amyloid-β Fibril Formation but Not Amorphous Aggregation” (J Nat Prod, 2019).
